According to ChEMBL document CHEMBL3994584, “Identification of novel fluorescent probes preventing PrPSc replication in prion diseases” (Eur J Med Chem, 2017):
The source made the active and inactive calls. No cut-off for these calls is given here.

Columns and labels:
Mus musculus [1] = species on record: Mus musculus; assay: Binding affinity to PrPSc aggregates in mouse prion protein RML infected mouse ScN2a cells incubated for 8 mins followed by proteinase K digestion using FITC filter by fluorescence confocal microscopic method
Outline: (§1)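 N2a or ScN2a cells were grown on coverslips for 24 h, then fixed and permeabilized (4% formaldehyde/0.1% Triton X-100, 1 h, RT) and denatured with 6 M GdnHCl for 10 min. Where PK was used: 20 µg/mL for 15 min at 37 °C, stopped with PMSF. After NGS blocking, cells were stained with compound at 0.025% in 80% EtOH for 8 min at RT. Imaging was by confocal microscopy with a FITC filter.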

[2] = Cytotoxicity against mouse ScN2a cells assessed as cell viability at 0.1 uM after 5 days by MTT assay relative to control; assay type: cell-based; conditions: read-out: Activity
Outline: (§2)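 ScN2a cells were seeded in MEM at 2.5×10^4 cells/mL and allowed to settle for 2 h. Compounds (DMSO stock, diluted in EtOH then medium) were added at 0.1, 1 and 10 μM for 5 days at 37 °C under 5% CO2. MTT (5 mg/mL) was applied for 3 h and solubilized with DMSO/2-propanol. Plates were read at 570/690 nm. Viability is given as % of untreated control, mean ± SD of three independent experiments.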

[3] = Cytotoxicity against mouse ScN2a cells assessed as cell viability at 1 uM after 5 days by MTT assay relative to control; assay type: cell-based; conditions: read-out: Activity; outline: as §2
[4] = Cytotoxicity against mouse ScN2a cells assessed as cell viability at 10 uM after 5 days by MTT assay relative to control; assay type: cell-based; conditions: read-out: Activity; outline: as §2
Mus musculus [5] = species on record: Mus musculus; assay: Antiprion activity against mouse prion protein RML infected mouse ScN2a cells assessed as proteinase K-resistant PrPSc level at 0.1 uM incubated for 5 days followed by proteinase K digestion by Western blot method relative to control
Outline: (§3)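 RML-infected ScN2a cells were treated with 0.1, 1 and 10 μM for 5 days, with DMSO ≤0.1% final. Lysates (500 μg protein) were digested with 10 μg PK for 1 h at 37 °C, stopped with 2 mM PMSF and ultracentrifuged. Pellets were run on SDS-PAGE and immunoblotted with anti-PrP Fab W226, with ECL detection. Densitometry gave PK-resistant PrPSc over total PrP, with untreated set to 100%. Three independent experiments.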

Mus musculus [6] = species on record: Mus musculus; assay: Antiprion activity against mouse prion protein RML infected mouse ScN2a cells assessed as proteinase K-resistant PrPSc level at 1 uM incubated for 5 days followed by proteinase K digestion by Western blot method relative to control; outline: as §3
Mus musculus [7] = species on record: Mus musculus; assay: Antiprion activity against mouse prion protein RML infected mouse ScN2a cells assessed as proteinase K-resistant PrPSc level at 10 uM incubated for 5 days followed by proteinase K digestion by Western blot method relative to control; outline: as §3
N2a = assay: Effect on cellular prion protein level in mouse N2A cells up to 10 uM incubated for 5 days by Western blot method; assay type: functional, cell-based
Outline: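 Non-infected N2a cells were treated at 0.1, 1 and 10 μM for 5 days. Lysates (50 µg protein, no PK digestion) were immunoblotted with anti-PrP Fab W226. PrPC was normalized to actin, with untreated controls set to 100%. Done in triplicate.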

[8] = Antiprion activity against mouse prion protein RML infected mouse ScGT1 cells assessed as reduction in proteinase K-resistant PrPSc level incubated for 7 days followed by proteinase K digestion by ELISA; conditions: ScGT1, 168 h
Mus musculus [9] = species on record: Mus musculus; assay: Binding affinity to proteinase K sensitive cellular prion protein in mouse N2A cells incubated for 8 mins by fluorescence confocal microscopic method; assay type: cell-based; outline: as §1
[10] = Cytotoxicity against mouse ScN2a cells assessed as growth inhibition at 1 uM after 5 days by MTT assay relative to control; assay type: cell-based; conditions: read-out: GI; outline: as §2

SMILES | Activity (Mus musculus [1]) | viability at 120 h, 0.1 µM [2] | viability at 120 h, 1 µM [3] | viability at 120 h, 10 µM [4] | Activity (Mus musculus [5]) | Activity (Mus musculus [6]) | Activity (Mus musculus [7]) | Activity (N2a) | IC50 [8] | Activity (Mus musculus [9]) | inhibition at 120 h, 1 µM [10]
Cc1ccc2c(c1)sc(-c1ccc(N(C)C)cc1)[n+]2C | Active |  |  |  |  |  |  |  |  |  | 
CC1=CC2=NC(N/N=C/c3ccnc4ccccc34)=C3CC=CN3C2C=C1C (centres undefined) |  | 96.7% | 98.6% | 86.5% | 137% | 100% | 29% | inactive |  |  | 
COc1ccc2c(C)cc(N/N=C/c3ccnc4ccccc34)nc2c1 |  | 93.9% | 84.8% | 83.8% | 88% | 77% | 13% | inactive |  |  | 
C(=C\c1ccco1)/NNc1nc2ccccc2n2cccc12 |  | 96.8% | 88.5% | 71.4% | 105% | 86% | 35% | inactive |  |  | 
C1=CC2C(=NC(N/N=C/c3ccnc4ccccc34)=C3CC=CN32)N=C1 (centres undefined) |  | 104% | 98.6% | 75.6% | 128% | 144% | 83% | inactive |  |  | 
COC1=CC2=NC(N/N=C/c3ccnc4ccccc34)=C3CC=CN3C2C=C1 (centres undefined) | Active | 107% | 96.3% | 83.3% | 76% | 35% | 9% | inactive | 1.6 µM | inactive | 
C1=CC2=NC(N/N=C/c3ccnc4ccccc34)=C3CC=CN3C2C=C1 (centres undefined) |  | 92.3% | 88.3% | 87% | 90% | 78% | 27% | inactive |  |  | 
COC(=O)C1=CC2=NC(N/N=C/c3ccc4ccccc4n3)=C3CC=CN3C2C=C1 (centres undefined) |  | 92.6% | 88.2% | 45.4% |  |  |  |  |  |  | > 20%
COC(=O)C1=CC2=NC(N/N=C/c3ccnc4ccccc34)=C3CC=CN3C2C=C1 (centres undefined) |  | 72.6% | 89.3% | 67.1% | 104% | 131% | 30% | inactive |  |  | 
c1ccc2c(NCCCCCCCCNc3c4c(nc5ccccc35)CCCC4)c3c(nc2c1)CCCC3 |  |  | 0.7% |  |  |  |  |  |  |  | > 20%
FC1=CC2=NC(N/N=C/c3ccnc4ccccc34)=C3NC=CN3C2C=C1 (centres undefined) |  | 87.7% | 92.6% | 72.9% | 76% | 34% | 31% | inactive |  |  | 
C1=CC2=NC(N/N=C/c3ccnc4ccccc34)=C3NC=CN3C2C=C1 (centres undefined) |  | 94.4% | 98.5% | 83.2% | 178% | 131% | 30% | inactive |  |  | 
CN(CCCCNc1c2c(nc3ccccc13)CCCC2)CCCNc1c2c(nc3ccccc13)CCCC2 |  |  | 76.9% |  |  |  |  |  |  |  | > 20%
C(=C\c1cccs1)/NNc1nc2ccccc2n2cccc12 |  | 78.9% | 81.9% | 80.7% | 88% | 79% | 72% | inactive |  |  | 
C1=CC2=NC(N/N=C/c3ccc4ccccc4n3)=C3CC=CN3C2C=C1 (centres undefined) |  | 87.6% | 94.8% | 90.9% | 54% | 47% | 34% | inactive |  |  | 
